# Measured values taken from ChEMBL document CHEMBL1142335, “Structure-activity relationships of 2-chloro-N6-substituted-4'-thioadenosine-5'-N,N-dialkyluronamides as human A3 adenosine receptor antagonists” (Bioorg Med Chem Lett, 2008).
# Target: T1, Adenosine receptor A2a (Homo sapiens, UniProt P29274)
# Test: Displacement of [3H]CGS-21680 from human adenosine A2A receptor expressed in CHO cells at 10 uM
# Format: cell-based
# T1 sequence (P29274 whole entry): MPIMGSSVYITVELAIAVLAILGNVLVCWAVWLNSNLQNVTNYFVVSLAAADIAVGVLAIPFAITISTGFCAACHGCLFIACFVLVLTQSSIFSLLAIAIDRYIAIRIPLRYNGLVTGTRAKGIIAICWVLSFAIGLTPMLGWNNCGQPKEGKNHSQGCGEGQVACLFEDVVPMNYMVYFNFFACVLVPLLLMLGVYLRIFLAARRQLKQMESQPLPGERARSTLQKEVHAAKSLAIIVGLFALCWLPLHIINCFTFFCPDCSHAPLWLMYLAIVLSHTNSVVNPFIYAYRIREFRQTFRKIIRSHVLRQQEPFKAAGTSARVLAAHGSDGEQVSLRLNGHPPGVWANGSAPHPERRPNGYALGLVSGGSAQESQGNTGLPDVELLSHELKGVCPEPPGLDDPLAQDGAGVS
row,inhibition [%],SMILES
1,10,CN(C)C(=O)[C@H]1S[C@@H](n2cnc3c(NC4CCC4)nc(Cl)nc32)[C@H](O)[C@@H]1O
2,12,O=C([C@H]1S[C@@H](n2cnc3c(NCc4cccc(I)c4)nc(Cl)nc32)[C@H](O)[C@@H]1O)N1CCC1
3,8,CCN(C(=O)[C@H]1S[C@@H](n2cnc3c(NCc4cccc(I)c4)nc(Cl)nc32)[C@H](O)[C@@H]1O)c1ccccc1
4,-7,CN1CCN(C(=O)[C@H]2S[C@@H](n3cnc4c(NCc5cccc(I)c5)nc(Cl)nc43)[C@H](O)[C@@H]2O)CC1
5,4,CN(C)C(=O)[C@H]1S[C@@H](n2cnc3c(NC4CCCC4)nc(Cl)nc32)[C@H](O)[C@@H]1O
6,15,O=C([C@H]1S[C@@H](n2cnc3c(NCc4cccc(I)c4)nc(Cl)nc32)[C@H](O)[C@@H]1O)N1CCSCC1
7,14,O=C([C@H]1S[C@@H](n2cnc3c(NCc4cccc(I)c4)nc(Cl)nc32)[C@H](O)[C@@H]1O)N1CCCC1
8,5,CCCN(C)C(=O)[C@H]1S[C@@H](n2cnc3c(NCc4cccc(I)c4)nc(Cl)nc32)[C@H](O)[C@@H]1O
9,-1,CN(C)C(=O)[C@H]1S[C@@H](n2cnc3c(NCc4cccc(Cl)c4)nc(Cl)nc32)[C@H](O)[C@@H]1O
10,13,CN(CCO)C(=O)[C@H]1S[C@@H](n2cnc3c(NCc4cccc(I)c4)nc(Cl)nc32)[C@H](O)[C@@H]1O

# Target: T2, Adenosine receptor A1 (Homo sapiens) (UniProt P30542)
# T2 sequence (whole entry): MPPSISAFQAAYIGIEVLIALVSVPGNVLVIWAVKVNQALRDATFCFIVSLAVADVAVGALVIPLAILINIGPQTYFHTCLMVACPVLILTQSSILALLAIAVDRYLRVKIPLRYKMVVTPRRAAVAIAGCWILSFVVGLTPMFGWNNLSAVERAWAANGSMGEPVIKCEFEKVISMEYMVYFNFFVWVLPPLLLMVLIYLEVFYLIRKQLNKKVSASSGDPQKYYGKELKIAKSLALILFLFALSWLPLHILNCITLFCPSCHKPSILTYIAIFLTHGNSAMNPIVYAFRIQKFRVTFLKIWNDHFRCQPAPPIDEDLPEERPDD
# Test: Displacement of [3H]CCPA from human adenosine A1 receptor expressed in CHO cells at 10 uM
# Format: cell-based
row,inhibition [%],SMILES
1,8,O=C([C@H]1S[C@@H](n2cnc3c(NCc4cccc(I)c4)nc(Cl)nc32)[C@H](O)[C@@H]1O)N1CCC1
2,18,CCN(C(=O)[C@H]1S[C@@H](n2cnc3c(NCc4cccc(I)c4)nc(Cl)nc32)[C@H](O)[C@@H]1O)c1ccccc1
3,19,CN1CCN(C(=O)[C@H]2S[C@@H](n3cnc4c(NCc5cccc(I)c5)nc(Cl)nc43)[C@H](O)[C@@H]2O)CC1
4,18,CN(C)C(=O)[C@H]1S[C@@H](n2cnc3c(NC4CCCC4)nc(Cl)nc32)[C@H](O)[C@@H]1O
5,19,O=C([C@H]1S[C@@H](n2cnc3c(NCc4cccc(I)c4)nc(Cl)nc32)[C@H](O)[C@@H]1O)N1CCSCC1
6,20,O=C([C@H]1S[C@@H](n2cnc3c(NCc4cccc(I)c4)nc(Cl)nc32)[C@H](O)[C@@H]1O)N1CCCC1
7,50,CCCN(C)C(=O)[C@H]1S[C@@H](n2cnc3c(NCc4cccc(I)c4)nc(Cl)nc32)[C@H](O)[C@@H]1O
8,10,CN(C)C(=O)[C@H]1S[C@@H](n2cnc3c(NCc4cccc(Cl)c4)nc(Cl)nc32)[C@H](O)[C@@H]1O

# Target: T1, Adenosine receptor A2a
# Test: Displacement of [3H]CGS-21680 from human adenosine A2A receptor expressed in CHO cells
# Format: cell-based
# Summary of the method: (§1)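 Radioligand competition binding on CHO cells stably expressing the human receptor subtype, using agonist radioligands: [3H]CCPA for A1 and [3H]CGS21680 for A2A. Affinity is reported as Ki.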
row,IC50 [µM],SMILES
1,≥ 10,CN(C)C(=O)[C@H]1S[C@@H](n2cnc3c(NC4CCC4)nc(Cl)nc32)[C@H](O)[C@@H]1O
2,≥ 10,O=C([C@H]1S[C@@H](n2cnc3c(NCc4cccc(I)c4)nc(Cl)nc32)[C@H](O)[C@@H]1O)N1CCC1
3,≥ 10,CCN(C(=O)[C@H]1S[C@@H](n2cnc3c(NCc4cccc(I)c4)nc(Cl)nc32)[C@H](O)[C@@H]1O)c1ccccc1
4,≥ 10,CN1CCN(C(=O)[C@H]2S[C@@H](n3cnc4c(NCc5cccc(I)c5)nc(Cl)nc43)[C@H](O)[C@@H]2O)CC1
5,≥ 10,CN(C)C(=O)[C@H]1S[C@@H](n2cnc3c(NC4CCCC4)nc(Cl)nc32)[C@H](O)[C@@H]1O
6,≥ 10,O=C([C@H]1S[C@@H](n2cnc3c(NCc4cccc(I)c4)nc(Cl)nc32)[C@H](O)[C@@H]1O)N1CCSCC1
7,≥ 10,O=C([C@H]1S[C@@H](n2cnc3c(NCc4cccc(I)c4)nc(Cl)nc32)[C@H](O)[C@@H]1O)N1CCCC1
8,≥ 10,CCCN(C)C(=O)[C@H]1S[C@@H](n2cnc3c(NCc4cccc(I)c4)nc(Cl)nc32)[C@H](O)[C@@H]1O
9,≥ 10,CN(C)C(=O)[C@H]1S[C@@H](n2cnc3c(NCc4cccc(Cl)c4)nc(Cl)nc32)[C@H](O)[C@@H]1O
10,≥ 10,CN(CCO)C(=O)[C@H]1S[C@@H](n2cnc3c(NCc4cccc(I)c4)nc(Cl)nc32)[C@H](O)[C@@H]1O

# Target: T3, Adenosine receptor A3 (Homo sapiens, UniProt P0DMS8)
# T3 sequence (P0DMS8 whole entry): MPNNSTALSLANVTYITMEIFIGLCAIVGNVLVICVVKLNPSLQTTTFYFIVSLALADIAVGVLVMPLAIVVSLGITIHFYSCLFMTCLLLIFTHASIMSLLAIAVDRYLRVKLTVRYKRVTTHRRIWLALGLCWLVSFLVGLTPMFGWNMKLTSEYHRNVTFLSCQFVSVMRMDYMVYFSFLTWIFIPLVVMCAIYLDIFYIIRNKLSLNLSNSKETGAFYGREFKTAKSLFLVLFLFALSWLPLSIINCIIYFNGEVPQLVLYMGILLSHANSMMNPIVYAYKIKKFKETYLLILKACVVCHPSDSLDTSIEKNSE
# Test: Displacement of [3H]ABMECA from human adenosine A3 receptor expressed in CHO cells
# Format: cell-based
row,Ki [µM],SMILES
1,0.115,CN(C)C(=O)[C@H]1S[C@@H](n2cnc3c(NC4CCC4)nc(Cl)nc32)[C@H](O)[C@@H]1O
2,0.0434,O=C([C@H]1S[C@@H](n2cnc3c(NCc4cccc(I)c4)nc(Cl)nc32)[C@H](O)[C@@H]1O)N1CCC1
3,0.398,CCN(C(=O)[C@H]1S[C@@H](n2cnc3c(NCc4cccc(I)c4)nc(Cl)nc32)[C@H](O)[C@@H]1O)c1ccccc1
4,0.667,CN1CCN(C(=O)[C@H]2S[C@@H](n3cnc4c(NCc5cccc(I)c5)nc(Cl)nc43)[C@H](O)[C@@H]2O)CC1
5,0.837,CN(C)C(=O)[C@H]1S[C@@H](n2cnc3c(NC4CCCC4)nc(Cl)nc32)[C@H](O)[C@@H]1O
6,0.867,O=C([C@H]1S[C@@H](n2cnc3c(NCc4cccc(I)c4)nc(Cl)nc32)[C@H](O)[C@@H]1O)N1CCSCC1
7,0.117,O=C([C@H]1S[C@@H](n2cnc3c(NCc4cccc(I)c4)nc(Cl)nc32)[C@H](O)[C@@H]1O)N1CCCC1
8,0.727,CCCN(C)C(=O)[C@H]1S[C@@H](n2cnc3c(NCc4cccc(I)c4)nc(Cl)nc32)[C@H](O)[C@@H]1O
9,0.0213,CN(C)C(=O)[C@H]1S[C@@H](n2cnc3c(NCc4cccc(Cl)c4)nc(Cl)nc32)[C@H](O)[C@@H]1O
10,0.126,CN(CCO)C(=O)[C@H]1S[C@@H](n2cnc3c(NCc4cccc(I)c4)nc(Cl)nc32)[C@H](O)[C@@H]1O

# Target: T4, Adenosine receptor A1 (Homo sapiens, UniProt P30542)
# T4 sequence (P30542 whole entry): T2 sequence (whole entry)
# Test: Displacement of [3H]CCPA from human adenosine A1 receptor expressed in CHO cells
# Format: cell-based
# Summary of the method: as §1
Ki [µM],IC50 [µM],SMILES
0.345,,CN(C)C(=O)[C@H]1S[C@@H](n2cnc3c(NC4CCC4)nc(Cl)nc32)[C@H](O)[C@@H]1O
,≥ 10,O=C([C@H]1S[C@@H](n2cnc3c(NCc4cccc(I)c4)nc(Cl)nc32)[C@H](O)[C@@H]1O)N1CCC1
,≥ 10,CCN(C(=O)[C@H]1S[C@@H](n2cnc3c(NCc4cccc(I)c4)nc(Cl)nc32)[C@H](O)[C@@H]1O)c1ccccc1
,≥ 10,CN1CCN(C(=O)[C@H]2S[C@@H](n3cnc4c(NCc5cccc(I)c5)nc(Cl)nc43)[C@H](O)[C@@H]2O)CC1
,≥ 10,CN(C)C(=O)[C@H]1S[C@@H](n2cnc3c(NC4CCCC4)nc(Cl)nc32)[C@H](O)[C@@H]1O
,≥ 10,O=C([C@H]1S[C@@H](n2cnc3c(NCc4cccc(I)c4)nc(Cl)nc32)[C@H](O)[C@@H]1O)N1CCSCC1
,≥ 10,O=C([C@H]1S[C@@H](n2cnc3c(NCc4cccc(I)c4)nc(Cl)nc32)[C@H](O)[C@@H]1O)N1CCCC1
,≥ 10,CCCN(C)C(=O)[C@H]1S[C@@H](n2cnc3c(NCc4cccc(I)c4)nc(Cl)nc32)[C@H](O)[C@@H]1O
,≥ 10,CN(C)C(=O)[C@H]1S[C@@H](n2cnc3c(NCc4cccc(Cl)c4)nc(Cl)nc32)[C@H](O)[C@@H]1O
0.237,,CN(CCO)C(=O)[C@H]1S[C@@H](n2cnc3c(NCc4cccc(I)c4)nc(Cl)nc32)[C@H](O)[C@@H]1O
